# Test results as given in the RNAGym collection of RNA variant scans (doi:10.1126/science.aae0568).
# This sample holds only a part of the variants without activity.
# B1: tRNA (parent)
# chain: GUUCCGUUGGCGUAAUGGUAACGCGUCUCCCUCCUAAGGAGAAGACUGCGGGUUCGAGUCCCGUACGGAACG
# Variants of: B1
# Assay: yeast fitness relative to wild type (ratio to wild type); higher = fitter; tRNA-Arg(CCU), competitive growth, 37 C, YPD
# Summary of the method: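 Start and end populations of a pooled competition were compared by 100-nucleotide paired-end sequencing of gene amplicons. The Saccharomyces cerevisiae strains carried tRNA-Arg(CCU) gene variants at the native genomic locus, synthesised with a 3% per-site mutation rate at 69 sites, and competed in YPD at 37°C for 24 hours in six parallel replicates. Darwinian fitness relative to wild type was based on the change in genotype frequencies. Genotypes required ≥ 100 starting reads, and estimates < 0.5 were set to 0.5.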
row,Variant,yeast fitness
1,GUUCCGUUGGCGUAAUCGUAACGCGUCUUCCUCCUACGGAGAAGACUGCGGGUUCGAGUCCCGUACGGUACG,≤ 0.5
2,GUUCCGUUGGCGUAAUCGUAACGCGUCUCCCUCUUAAGGAGAAGACUGCGGGUUCGAGUCUCGUACGGAACG,0.55
3,GUUCCGUUGGCGUAAUCGUAACGCGUCUCCCUCCUAAGGAGAAGAAUGCGGGUUCGAGUCCCGUCCGGAACG,≤ 0.5
4,GUUCCGUUGGCGUAAUCGUAACGCGUCUCCCUCCUAAGGAGAAGAGUGCGGGUUCGAGUCCCGUACGAAACG,≤ 0.5
5,GUUCCGUUGGCGUAAUCGUAACGCGUCUCCCUCCUAAGGAGAAGAUUGCGGGUUCGAGUCCCGUACGAAACG,≤ 0.5
6,GUUCCGUUGGCGUAAUCGUAACGCGUCUCCCUCCUAAGGAGAAGACUGCGGGUUCGAGUCGCGUAUGGAACG,≤ 0.5
7,GUUCCGUUGGCGUAAUCGUAACGCGUCUCCCUCCUAAGGAGAAGACUGCGGGUUCGAGUCCGGUACGGAACG,0.57
8,GUUCCGUUGGCGUAAUCCUAACGCGUCUCCCUCCUAAGGAGAACACUGCGGGUUCGAGACCCGUACGGAACG,≤ 0.5
9,GUUCCGUUGGCGUAAUCGUAACUCGUCACCGUCCUAAGGAGAAGACUGCGGGUUCGAGUCCCGUGCGGAACG,≤ 0.5
10,GUUCCGUUGGCGUAAUCGUAACGCAUCUCCCUCCUAAGGAGAAGACUGAGGGUUCGAGUCCCGUACGGUACG,≤ 0.5
11,GUUCCGUUGGCGUAAUCGUAACGCGUCUCCCUCCUAACGAGACGACUGCGGGUUCGAGUCCCGUACGGUACG,≤ 0.5
12,GUUCCGUUGGCGUAAUCGUAACGCGUCUCCCUCCUAAGGAAAAGACUGCGGGUUCGAGUCCCGUACGGAACG,0.615
13,GUUCCGUUGGCGUAAUCGUAACGCGUCUCCCUCCUAAGGAGAAGACUACGGGUUCGAGUCCCGUACGGAACG,0.685
14,GUUCCGUUGGCGUAAUCGUAACGCGUCUCCCUCCUAAGGAGAAGACUGCCGGUUCGAGUCCCGUACGGAACG,0.536
15,GUUCCGUUGGCGUAAUCGUAACGCGUCUCCCUCCUAAGGAGAAGACUGCGGGUUCGACUCCUGUACGGAACG,≤ 0.5
16,GUUCCGUUGGCGUAAUCGAAACGCGUCUCUCUCCUGAGGAGAAGACUGCGGGUUCGAGUCCCGUACGGAGCG,≤ 0.5
17,GUUCCGUUGGCGUAAUCGAAACGCGUCUCCCUCCUAAGGAGAAGACUGGGGGUUCGAGUCCCGUACGGGACG,≤ 0.5
18,GUUCCGUUGGCGUAAUCGUAACGCGCCUCCCUCCUAAGGAGAAGAUUGCGGGUUCGAGUCCCGUCCGGAACG,≤ 0.5
19,GUUCCGUUGGCGUAAUCGUAACGCGUCACCCUCGUAAAGAGAAGACUGCGAGUUCGAGUCCCGUACGGAACG,0.512

row,Variant,yeast fitness
1,GUUCCGUUGGCGUAAUCGUAACGCGUCGUCCUCCUACGGAGAAGACUGCGGGUUCGAGUCCCGUCCGGAACG,≤ 0.5
2,GUUCCGUUGGCGUAAUCGUAACGCGUCGCCCUCCUAAGGAGAAGACUACGGGUUCGAGUCCCGUACGGCACG,≤ 0.5
3,GUUCCGUUGGCGUAAUCGUAACGCGUCUCCCUCCAAAGGAGAAGACUGCGGGUUCGAGUCUCGUACGGAACG,≤ 0.5
4,GUUCCGUUGGCGUAAUCGUAACGCGUCUCCCUCCCAAGGAGAAGACUGCGGGUUCGAGUUCCGUACGGAACG,≤ 0.5
5,GUUCCGUUGGCGUAAUCGUAACGCGUCUCCCUCCGAAGGAGAAGACUGCGGGUUCGAGUCCCGUACGGAACG,0.554
6,GUUCCGUUGGCGUAAUCGUAACGCGUCUCCCUCCUAAGGAGAAGACGGCGGGUUCGAGUCCCGUACGGAACG,≤ 0.5
7,GUUCCGUUGGCGUAAUCGUAACGCGUCUCCCUCCUAAGGAGAAGACGGCGGGUUCGAGUCCCGUACAGUACG,0.55
8,GUUCCGUUGGCGUAAUCGUAACGCGUCUCCCUCCUAAGGAGAAGACUGCGGGAUCGAGUCCCGUACGGAACG,0.583
9,GUUCCGUUGGCGUAAUCGUAACGCGUCUCCCUCCUAAGGAGAAGACUGCGGGAUCGAGUACCGUACAGAACG,≤ 0.5
10,GUUCCGUUGGCGUAAUCGUAACGCGUCUCCCUCCUAAGGAGAAGACUGCGGGUACCAGUCCCGUACGGAACG,≤ 0.5
11,GUUCCGUUGGCGUAAUUGUAACGCGUCUCCCUCCUAAGGAGAAGACUGCGGGUUCGAGUCCCGUACGGAACG,0.851
12,GUUCCGUUGGCGUAAUUGUAACGCGUCUCCCUCCUAUGGAGAAGACUGCGGGUUCGAGUCCCGUACGGAACG,≤ 0.5
13,GUUCCGUUGGCGUAAUUGUAACGCGUCUCCCUCCUAAGGAGAAGACUGCGGGUUCGGGUCCCGUACGGCACG,≤ 0.5
14,GUUCCGUUGGCGUAAUUGUAACGCGUCUCACUCCUAAGGAGAUGACUGCGGGUUCGAGUCCCGUAUGGAACG,≤ 0.5
15,GUUCCGUUGGCGUAAUUGUAACGCGUCUCCCUCCUAAGGAGAAGAAUGCGGGUUCGAGUCCCGUACGGAACG,0.785
16,GUUCCGUUGGCGUAAUUGUAACGCAUCGCCCUCCUAAGGAGAAGACUGCGGGUUCGAAUCCCGUAGGGAACG,≤ 0.5
17,GUUCCGUUGGCGUAAUGAUGACGCGUCUCCCUCCUAAGGAGAAGACUGCGGGUUCGAGUCCCGUACGGAACG,0.613
18,GUUCCGUUGGCGUAAUGAUUACGCGUCUCCCUCCUAAGGAGAAGACUGCGGGUUCGAGUCCCGUACGGAACG,0.721
19,GUUCCGUUGGCGUAAUGAUUACGCGUCUCCCUCUUGAGGAGAAGACUGCGGGUUCGAGUCCCGUACGGAACG,≤ 0.5
